Laboratory results published in ChEMBL document CHEMBL1156500, “Characterization of the metabolic activation of hepatitis C virus nucleoside inhibitor beta-D-2'-Deoxy-2'-fluoro-2'-C-methylcytidine (PSI-6130) and identification of a novel active 5'-triphosphate species” (J Biol Chem, 2007).

Legend:
Hepatitis C virus [1] = experiment: Inhibition of RNA synthesis activity of […]; parameters: species or system Hepatitis C virus subtype 1b, Con1; settings: for IC50: Hepatitis C virus
Hepatitis C virus [2] = experiment: Inhibition of RNA synthesis activity of […] 1b Con1 replicase; parameters: species or system Hepatitis C virus subtype 1b
Method in brief: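 Membrane-associated native replication complexes were isolated from 2209-23 replicon cells, with 20 μl reactions. One format used 2.5×10^6 cell equivalents for 60 min. The other used 3.1×10^6 cell equivalents for 90 min in 50 mM HEPES pH 7.5, 5 mM MgCl2, actinomycin D, 1 mM ATP/GTP/CTP, 0.4 μM [α-33P]UTP and a creatine phosphate regeneration system.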

Hepatocyte = experiment: Drug uptake in human hepatocyte assessed as time needed for triphosphate to be reduced to half of maximum level; assay type: ADME, cell-based, Liver; settings: hepatocytes
Method in brief: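 Hepatocytes from 4 donors were loaded for 24 h with 2 μM 3H-drug (10 μCi/ml), washed, and placed in drug-free medium. Duplicate samples were taken 0–72 h later and analysed for triphosphates by radio-HPLC. Half-life came from a single-phase exponential decay fit, mean ± S.D. (n = 4).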

C[C@@]1(F)[C@H](O)[C@@H](COP(=O)(O)OP(=O)(O)OP(=O)(O)O)O[C@H]1n1ccc(=O)[nH]c1=O [GS-461203]
Ki (Hepatitis C virus [1]): 141 nM | IC50 (Hepatitis C virus [1]; Con1): 520 nM | IC50 (Hepatitis C virus [2]): 1190 nM

C[C@@]1(F)[C@H](O)[C@@H](COP(=O)(O)OP(=O)(O)OP(=O)(O)O)O[C@H]1n1ccc(N)nc1=O [PSI-6130-TP]
t1/2 (Hepatocyte): 4.7 h | Ki (Hepatitis C virus [1]): 23 nM | IC50 (Hepatitis C virus [1]; Con1): 130 nM | IC50 (Hepatitis C virus [2]): 340 nM

O=c1ccn([C@@H]2O[C@H](COP(=O)(O)OP(=O)(O)OP(=O)(O)O)[C@@H](O)[C@H]2O)c(=O)[nH]1
Km (Hepatitis C virus [1]; Hepatitis C virus subtype 1b, Con1): 0.37 µM
